Measurements published in ChEMBL document CHEMBL1641490, “Dicationic phenyl-2,2'-bichalcophenes and analogues as antiprotozoal agents” (Bioorg Med Chem, 2011).
Activity calls are given as the source filed them. The calls are words filed in the database; no cut-off is given here.

What was measured:
[1] = Selectivity index, ratio of IC50 for rat L6 cells to IC50 for Trypanosoma brucei rhodesiense STIB900; format: toxicity, cell-based; details: L6 cells versus Trypanosoma brucei rhodesiense STIB900, read-out: Ratio IC50
In short: (§1)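 Ratio of IC50 in cultured L6 rat myoblasts (Alamar Blue read-out) to IC50 against P. falciparum K1 or T. b. rhodesiense STIB900. Parasite values are the average of duplicate determinations.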

[2] = tested on: Trypanosoma brucei rhodesiense; assay: Antitrypanosomal activity against Trypanosoma brucei rhodesiense STIB900 infected in NMRI mouse assessed as effect on survival days at 5 mg/kg, ip […] measured up to 60 days; format: functional; details: route intraperitoneal
L6 = assay: Cytotoxicity against rat L6 cells by alamar blue assay; format: cell-based
[3] = tested on: Trypanosoma brucei rhodesiense; assay: Antitrypanosomal activity against Trypanosoma brucei rhodesiense STIB900 after 70 hrs by alamar blue assay; format: functional, organism-based; details: STIB900, 70 h
In short: (§2)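 Parasites were Trypanosoma brucei rhodesiense STIB900 and Plasmodium falciparum K1. Values are averages of duplicate determinations.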

[4] = Selectivity index, ratio of IC50 for rat L6 cells to IC50 for Plasmodium falciparum K1; format: toxicity, cell-based; details: L6 cells versus Plasmodium falciparum K1, read-out: Ratio IC50; in short: as §1
Plasmodium falciparum = assay: Antiplasmodial activity against Plasmodium falciparum K1 infected in human RBC after 48 hrs by [3H]-hypoxanthine incorporation assay; format: functional, organism-based; in short: as §2
[5] = tested on: Trypanosoma brucei rhodesiense; assay: Antitrypanosomal activity against Trypanosoma brucei rhodesiense STIB900 infected in NMRI mouse assessed as parasitemia free host at 5 mg/kg, ip administered 2 days after post infection for 4 consecutive days measured up to 60 days; format: functional, organism-based; set-up: dose 5 mg/kg
[6] = tested on: Trypanosoma brucei rhodesiense; assay: Antitrypanosomal activity against Trypanosoma brucei rhodesiense STIB900 infected in NMRI mouse assessed as effect on survival days at 20 mg/kg, ip administered 2 days after post infection for 4 consecutive days measured up to 60 days; format: functional; details: route intraperitoneal

Cl.N=C(N)c1ccc(-c2ccc(-c3ccc(C(=N)N)s3)s2)cn1
selectivity ratio [1]: 1000
Survival [2]: 49 days
ΔTm (Nucleic Acid): 16.6 °C
IC50 (L6): 4 µM
IC50 [3]: 0.004 µM
selectivity ratio [4]: 1740
IC50 (Plasmodium falciparum): 0.0023 µM

N=C(N)c1ccc(OCCCCCOc2ccc(C(=N)N)cc2)cc1 [PENTAMIDINE]
Survival [2]: >45 days
IC50 (L6): 6 µM
IC50 (Plasmodium falciparum): 0.0064 µM

Cl.N=C(N)c1ccc(-c2ccc(-c3ccc(C(=N)N)s3)s2)cc1
selectivity ratio [1]: 3000
Survival [2]: 25.25 days
ΔTm (Nucleic Acid): 18.1 °C
Activity [5]: inactive
IC50 (L6): 6 µM
IC50 [3]: 0.002 µM
selectivity ratio [4]: 576
IC50 (Plasmodium falciparum): 0.0104 µM

Cl.N=C(N)c1ccc(-c2ccc(-c3ccc(C(=N)N)s3)o2)cc1
selectivity ratio [1]: 1820
Survival [2]: 16.75 days
ΔTm (Nucleic Acid): 14.1 °C
Activity [5]: inactive
IC50 (L6): 10.9 µM
IC50 [3]: 0.006 µM
selectivity ratio [4]: 626
IC50 (Plasmodium falciparum): 0.0174 µM

Cl.N=C(N)c1ccc(-c2ccc(-c3ccc(C(=N)N)o3)o2)cn1
selectivity ratio [1]: 6420
Survival [2]: 41.75 days
ΔTm (Nucleic Acid): 5.5 °C
Activity [5]: inactive
IC50 (L6): 38.5 µM
IC50 [3]: 0.006 µM
selectivity ratio [4]: 38500
IC50 (Plasmodium falciparum): 0.001 µM

Cl.N=C(N)c1ccc(C#Cc2ccc(-c3ccc(C(=N)N)o3)o2)cc1
selectivity ratio [1]: 1500
Survival [2]: 15.25 days
ΔTm (Nucleic Acid): 4 °C
Activity [5]: inactive
IC50 (L6): 63 µM
IC50 [3]: 0.042 µM
selectivity ratio [4]: 4470
IC50 (Plasmodium falciparum): 0.0141 µM

Cl.N=C(N)c1ccc(-c2ccc(-c3ccc(C(=N)N)o3)o2)cc1
selectivity ratio [1]: 3150
ΔTm (Nucleic Acid): 8.5 °C
Survival [6]: >45.5 days
IC50 (L6): 37.8 µM
IC50 [3]: 0.012 µM
selectivity ratio [4]: 910
IC50 (Plasmodium falciparum): 0.0415 µM

Cl.N=C(N)c1ccc(-c2ccc(-c3ccc(C(=N)N)o3)s2)cc1
selectivity ratio [1]: 14900
Survival [2]: >46.5 days
ΔTm (Nucleic Acid): 13.1 °C
IC50 (L6): 29.3 µM
IC50 [3]: 0.002 µM
selectivity ratio [4]: 32600
IC50 (Plasmodium falciparum): 0.0009 µM

N=C(N)c1ccc(-c2ccc(-c3ccc(C(=N)N)cc3)o2)cc1 [FURAMIDINE]
Survival [2]: >46 days
Activity [5]: Active
